Test results: ChEMBL document CHEMBL1152124, “Piperidine variations in search for non-imidazole histamine H(3) receptor ligands” (Bioorg Med Chem, 2008)

Assays:
Histamine H3 receptor [1] = molecular target: T1, Histamine H3 receptor (Homo sapiens, UniProt Q9Y5N1); assay: Displacement of [125I]iodoproxyfan from human recombinant histamine H3 receptor expressed in CHO-K1 cells; assay type: cell-based
Summary of the method: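 Stably transfected CHO-K1 cells washed and harvested in PBS, homogenized in ice-cold 50 mmol/L Na2HPO4/KH2PO4 pH 7.5. Membranes pelleted at 23,000g. Membranes incubated 60 min at 25 °C with 25 pmol/L [125I]iodoproxyfan ± competitor, in triplicate. Stopped by ice-cold medium and filtration through PEI-soaked glass fibre filters; gamma counting. Nonspecific binding defined with imetit. Ki by Cheng-Prusoff; mean of at least triplicate experiments.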

Mus musculus = assay: Antagonist activity at histamine H3 receptor in po dosed Swiss mouse cerebral cortex assessed as Ntau-methylhistamine level after 90 mins by radioimmunoassay; assay type: functional; conditions: 1.5 h
Summary of the method: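 Swiss mice fasted 24 h, then dosed orally. Decapitated 90 min later; cerebral cortex homogenized in 10 vol ice-cold 0.4 M perchloric acid. Nτ-methylhistamine measured by radioimmunoassay. Response related to the maximal rise produced by ciproxifan 3 mg/kg po. At least triplicate experiments; ED50 calculated as mean with SEM.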

Histamine H3 receptor [2] = molecular target: T1, Histamine H3 receptor; assay: Displacement of [3H](R)-alpha-methylhistamine from human histamine H3 receptor expressed in rat C6 cells; assay type: cell-based
Histamine H3 receptor [3] = molecular target: T1, Histamine H3 receptor

T1 sequence (Q9Y5N1 whole entry): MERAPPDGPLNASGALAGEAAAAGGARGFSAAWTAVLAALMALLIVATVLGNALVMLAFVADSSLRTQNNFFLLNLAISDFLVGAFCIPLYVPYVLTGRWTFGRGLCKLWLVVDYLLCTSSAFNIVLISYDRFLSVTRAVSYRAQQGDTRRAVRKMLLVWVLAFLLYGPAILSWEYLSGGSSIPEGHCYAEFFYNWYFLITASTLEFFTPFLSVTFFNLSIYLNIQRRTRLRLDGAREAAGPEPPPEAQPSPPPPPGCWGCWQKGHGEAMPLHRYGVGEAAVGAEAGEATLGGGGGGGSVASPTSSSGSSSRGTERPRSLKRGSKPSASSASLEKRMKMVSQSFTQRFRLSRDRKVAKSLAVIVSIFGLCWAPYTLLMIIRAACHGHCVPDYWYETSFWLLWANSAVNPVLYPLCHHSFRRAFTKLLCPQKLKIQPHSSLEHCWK

SMILES | Ki (Histamine H3 receptor [1]; read-out: Ki) | ED50 (Mus musculus) | further results
Clc1cccc(OCCN2CCC(N3CCCCC3)CC2)c1 | 235 nM | – | –
COc1cccc(OCCN2CCC(N3CCCCC3)CC2)c1 | 132 nM | – | –
Clc1ccc(CCCOCCCN2CCCCC2)cc1 [PITOLISANT] | – | 1.6 mg/kg | –
c1ccc(CCCOCCCN2CCCCC2)cc1 | – | 3.7 mg/kg | Ki (Histamine H3 receptor [2]): 3.1 nM; Ki (Histamine H3 receptor [1]; read-out: pKi (converted)): 3.16 nM
Clc1ccc(OCCN2CCC(N3CCCCC3)CC2)cc1 | 176 nM | – | –
Cc1ccc(OCCN2CCC(N3CCCCC3)CC2)cc1 | 300 nM | – | –
CNC(=O)c1ccc(Oc2ccc3c(c2)CCN(C2CCC2)CC3)nc1 | – | – | pKb (Histamine H3 receptor [3]): 9.3
c1ccc(COCCCc2c[nH]cn2)cc1 [PROXYFAN] | – | > 10 mg/kg | Ki (Histamine H3 receptor [1]; read-out: pKi (converted)): 2.51 nM
C[C@H]1[C@H]2CC[C@H]3[C@@H]4CC=C5C[C@@H](N(C)C)CC[C@]5(C)[C@H]4CC[C@]23CN1C [CONESSINE] | – | – | Ki (Histamine H3 receptor [1]; read-out: pKi (converted)): 5.01 nM
FC(F)(F)c1cccc(OCCN2CCC(N3CCCCC3)CC2)c1 | 164 nM | – | –
CC(C)(C)c1ccc(OCCCN2CCC(N3CCCCC3)CC2)cc1 | 100 nM | > 20 mg/kg | –

Now from value to compound, other results behind:

Ki (Histamine H3 receptor [1]; read-out: Ki) | SMILES | ED50 (Mus musculus) | further results
> 10000 nM | COc1cccc(OCCCN2CCC(N3CCCCC3)CC2)c1 | > 20 mg/kg | –
249 nM | CCCC1CCN(CCCOCCCc2ccccc2)CC1 | > 10 mg/kg | –
165 nM | Clc1ccc(OCCCN2CCC(N3CCCCC3)CC2)cc1 | > 20 mg/kg | –
393 nM | c1ccc(CCCOCCCN2CCC3CCCCC3C2)cc1 (centres undefined) | > 10 mg/kg | –
326 nM | c1ccc(CCCOCCCN2CCC(Cc3ccccc3)CC2)cc1 | > 10 mg/kg | –
274 nM | CCCCC1CCN(CCCOCCCc2ccccc2)CC1 | > 10 mg/kg | –
560 nM | c1ccc(CCCOCCCN2CCc3ccccc3C2)cc1 | > 10 mg/kg | –
